Assay outcomes (PubChem BioAssay)
Shown are actives, neighbours in structure and some others; about 3.1% of the full set was active somewhere.
KCNK9 block: KCNK9 potassium channel inhibitors, primary screen, HEK293 cells, thallium flux; Potassium channel subfamily K member 9 (Homo sapiens), Q9NPC2; AID 488922, 2010; B-score at 10 µM; FluxOR thallium flux fluorescence; active compounds read low; 310,000 compounds, 1.2% hits;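 active = ratio B-score over 3 SD below the library mean, with starting fluorescence within 5 SD of its mean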;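 also: negative B-score means less thallium flux so channel inhibition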
Target sequence (Q9NPC2 whole entry, looked up): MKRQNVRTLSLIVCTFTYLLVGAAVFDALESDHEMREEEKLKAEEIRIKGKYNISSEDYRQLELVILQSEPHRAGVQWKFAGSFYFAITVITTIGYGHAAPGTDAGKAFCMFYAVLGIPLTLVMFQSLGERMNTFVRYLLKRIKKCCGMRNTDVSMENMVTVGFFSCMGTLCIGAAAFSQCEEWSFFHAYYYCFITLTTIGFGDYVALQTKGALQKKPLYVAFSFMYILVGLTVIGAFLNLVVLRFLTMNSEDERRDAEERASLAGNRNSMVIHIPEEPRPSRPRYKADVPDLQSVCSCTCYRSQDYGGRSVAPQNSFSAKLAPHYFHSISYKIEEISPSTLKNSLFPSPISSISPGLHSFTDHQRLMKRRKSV
KCNK3 block: human KCNK3 channel inhibitors, primary screen, CHO cells, FluxOR thallium flux, B-score. B-score at 10 µM. Potassium channel subfamily K member 3 (Homo sapiens), O14649. 340,000 compounds, 0.84% hits. FluxOR fluorescence; active compounds read low. AID 602410, 2012;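 active = B-score under library mean minus 4 SD, starting fluorescence ratio at most library mean plus 5 SD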;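 also: more negative B-score means stronger inhibition of thallium flux through KCNK3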
hERG protect: hERG rescue from dofetilide block, primary screen, cell-based, CHO-hERG, FluxOR thallium flux, dofetilide IC70 | Voltage-gated inwardly rectifying potassium channel KCNH2 (Homo sapiens), Q12809 | 310,000 compounds, 0.51% hits | AID 1511, 2009 | activation (rescue from dofetilide block), less the hit threshold, % at 10 µM | dofetilide IC70 present;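 active = activation above the mean of controls blocked by dofetilide plus 5 SD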;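 also: thallium influx through hERG after potassium depolarization seen as dye fluorescence rise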
KCNQ1 block: inhibitors of human KCNQ1 channel, primary screen, cell-based, thallium flux, high-throughput | CHO-K1 KCNQ1, FluxOR thallium flux fluorescence; active compounds read high | B-score at 10 µM | 310,000 compounds, 1.3% hits | Potassium voltage-gated channel subfamily KQT member 1 (Homo sapiens), P51787;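 active = compounds whose thallium flux B-score, printed positive for inhibition, exceeds three library SD while starting fluorescence stays within three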;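 also: channel opened by potassium depolarization with thallium stimulus after 20 min compound exposure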
KCNQ1 act: potentiators or activators of KCNQ1 channel, primary screen, cell-based, thallium flux, high-throughput | Potassium voltage-gated channel subfamily KQT member 1 (Homo sapiens), P51787 | CHO-K1 KCNQ1, thallium flux FluxOR fluorescence; active compounds read high | B-score at 10 µM | 310,000 compounds, 0.35% hits | AID 2648, 2010;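 active = fluorescence ratio B-score, a plate-corrected score, at least three library SD, with initial intensity B-score within 5 SD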
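Test system: CHO-K1 cells stably expressing KCNQ1 / Medium: assay buffer / Also added: depolarizing K+/Tl+ stimulus, K2SO4 and Tl2SO4 each 12.5 mM in 5x stock / Incubation: 90 min dye loading and 20 min compound exposure, both at room temperature / Signal: thallium influx via FluxOR fluorescence, kinetic imaging / Evaluation: B score of baseline-normalized fluorescence ratio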
KCNK9 inh conf: KCNK9 potassium channel inhibitors, confirmation, HEK293 cells, thallium flux, duplicate; FluxOR thallium flux fluorescence; shares compounds with KCNK9 block; AID 492992, 2010; inhibition, % at 10 µM; 4,900 compounds, 43% hits;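 active = thallium signal inhibited by more than 5 SD of the compound-free buffer control wells, on both duplicate plates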;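 also: 0% = assay buffer control wells without compound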
Kir2-1 spec: mouse Kir2.1 channel inhibition, confirmation, selectivity assay for KCNK9 modulator project, cell-based, HEK293, thallium flux | AID 492993, 2010 | inhibition, % at 10 µM | Kir2.1 cells, FluxOR thallium flux fluorescence | 4,900 compounds, 4% hits | shares compounds with KCNK9 block;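 active = thallium signal drop more than 5 SD beyond the mean of the no-compound control wells, seen in both duplicate plates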;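 also: signal is fluorescence rise after thallium addition divided by baseline fluorescence; plate controls were assay buffer only for no effect and full block by chlorpromazine control for full effect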
KCNK9 uninduced: thallium flux in non-induced HEK293 cells, confirmation, counter-screen for KCNK9 inhibitor project, cell-based, second counter screen, non-induced KCNK9-HEK293 | shares compounds with KCNK9 block | FluxOR thallium flux | inhibition, % at 10 µM | 4,900 compounds, 40% hits;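 active = thallium signal drop beyond 5 SD of the untreated control mean, on both duplicate plates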;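 also: plate controls were buffer only IC0 wells for no effect and SID17386958 at its maximal inhibitory level for full effect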
An asterisk follows results filed as active.

Screening Cc1c(Cl)cccc1NC(=O)COC(=O)c1c2c(nc3ccccc13)CCN(Cc1ccccc1)C2 returned KCNK9 block -12*, KCNK3 block inactive, hERG protect -9, KCNQ1 block inactive, KCNQ1 act inactive, KCNK9 inh conf 60%*, Kir2-1 spec inactive and KCNK9 uninduced 32%*.
`N#Cc1c(SCc2ccc(Cl)cc2)sc(C(=O)c2ccccc2)c1N` gave KCNK9 block -11*, KCNK3 block inactive, hERG protect -6, KCNQ1 block inactive, KCNQ1 act inactive, KCNK9 inh conf 26%*, Kir2-1 spec inactive and KCNK9 uninduced 34%*.
For O=c1sc2ccccc2n1COc1ccccc1 the results were KCNK3 block inactive.
COc1ccccc1N1CCN(C(=O)COc2ccc(Cl)cc2Br)CC1 was read as KCNK9 block inactive, KCNK3 block inactive, hERG protect -7, KCNQ1 block inactive and KCNQ1 act inactive.
CC(C)Cn1cnc2c(c(-c3ccccc3)c(-c3ccccc3)n2Cc2ccco2)c1=N was read as KCNK9 block -9.9*, KCNK3 block inactive, hERG protect -20, KCNQ1 block 9*, KCNQ1 act inactive, KCNK9 inh conf 68%*, Kir2-1 spec 56%* and KCNK9 uninduced 28%*.
For Cc1cccc(N2CCN(C(=O)CCC(=O)N3CC(C)Oc4ccc(C)cc43)CC2C)c1 (stereo not given) the results were KCNK9 block inactive, KCNK3 block inactive, hERG protect -13, KCNQ1 block inactive, KCNQ1 act inactive, KCNK9 inh conf inactive, Kir2-1 spec inactive and KCNK9 uninduced inactive.
`CCc1ccc(NC(=O)c2ccc(C3SCC(=O)N3CCc3ccccc3)cc2)cc1` (stereo not given) gave KCNK9 block inactive, KCNK3 block inactive, hERG protect -13, KCNQ1 block inactive, KCNQ1 act inactive, KCNK9 inh conf inactive, Kir2-1 spec inactive and KCNK9 uninduced inactive.
For Cc1ccc(C(=O)COC(=O)c2ccccc2NC(=O)c2ccccc2)cc1[N+](=O)[O-] the results were KCNK9 block -9*, KCNK3 block inactive, hERG protect -5, KCNQ1 block inactive, KCNQ1 act inactive, KCNK9 inh conf 49%*, Kir2-1 spec inactive and KCNK9 uninduced 36%*.
For CC(C)(C)CC(=O)N1CCN(c2ccc(S(=O)(=O)N3CCOCC3)cc2[N+](=O)[O-])CC1 the results were KCNK3 block inactive.
`CC(C)n1nnc2c(=O)oc3ccccc3c21` gave KCNK9 block inactive, KCNK3 block inactive, hERG protect -6, KCNQ1 block inactive and KCNQ1 act inactive.
Screening CC(C)Cc1ccc(C(C)C(=O)Nc2cccnc2)cc1 (stereo not given) returned KCNK9 block inactive, KCNK3 block inactive, hERG protect -16, KCNQ1 block inactive and KCNQ1 act inactive.
CSc1nc(N(C)CCO)c2sc3nc(-c4ccco4)c4c(c3c2n1)CCC4 was read as KCNK9 block inactive, KCNK3 block inactive, hERG protect -5, KCNQ1 block inactive and KCNQ1 act inactive.
COc1ccccc1NC(=O)C(=O)NCC(c1ccco1)N1CCc2ccccc2C1 (stereo not given) was read as KCNK9 block inactive, KCNK3 block inactive, hERG protect -6, KCNQ1 block inactive, KCNQ1 act inactive, KCNK9 inh conf inactive, Kir2-1 spec inactive and KCNK9 uninduced inactive.
Screening CC(=O)c1cccc(CN2CCCC(N3CCN(c4ccccc4F)CC3)C2)c1 (stereo not given) returned KCNK9 block inactive, KCNK3 block inactive, hERG protect -4, KCNQ1 block inactive, KCNQ1 act inactive, KCNK9 inh conf inactive, Kir2-1 spec inactive and KCNK9 uninduced inactive.
`COc1cc(OC)cc(C(=O)NC(=S)NCCc2ccccc2)c1` gave KCNK9 block inactive, KCNK3 block inactive, hERG protect -6, KCNQ1 block inactive and KCNQ1 act inactive.
CCCCCN(C(=O)CCC(=O)OCC(=O)NCc1cccc(OC)c1)c1c(N)n(CCCC)c(=O)[nH]c1=O was read as KCNK9 block inactive, KCNK3 block inactive, hERG protect -2, KCNQ1 block inactive and KCNQ1 act inactive.
For Cc1cc(C)cc(N2C(=O)CC(n3nc(C)cc3C)C2=O)c1 (stereo not given) the results were KCNK9 block inactive, KCNK3 block inactive, hERG protect -4, KCNQ1 block inactive and KCNQ1 act inactive.
CC(=O)c1ccc(S(=O)(=O)NCC(=O)NC(c2nc3ccccc3[nH]2)C(C)C)cc1 (stereo not given) was read as KCNK3 block inactive.
`CCCCCC(=O)Nc1cc2[nH]c(=O)cc(COC)c2cc1C` gave KCNK9 block inactive, KCNK3 block inactive, hERG protect -7, KCNQ1 block inactive and KCNQ1 act inactive.
`O=C(O)c1ccccc1CSc1nc2ccccc2n1Cc1ccccc1C(=O)O` gave KCNK9 block inactive, KCNK3 block inactive, hERG protect -5, KCNQ1 block inactive and KCNQ1 act inactive.
CCOc1ccc2[nH]c(=O)c(CN(CCc3ccccc3)C(=O)N3CCCC3)cc2c1 was read as KCNK9 block inactive, KCNK3 block inactive, hERG protect -11, KCNQ1 block inactive, KCNQ1 act inactive, KCNK9 inh conf inactive, Kir2-1 spec inactive and KCNK9 uninduced inactive.
For COc1ccc(NS(=O)(=O)c2ccc3nc(COc4cccc5ccccc45)[nH]c3c2)cc1 the results were KCNK9 block inactive, KCNK3 block inactive, hERG protect -17, KCNQ1 block inactive, KCNQ1 act inactive, KCNK9 inh conf inactive, Kir2-1 spec inactive and KCNK9 uninduced inactive.
Screening COc1ccc2c(c1)CCc1cn3nc(C)cc3nc1-2 returned KCNK9 block inactive, KCNK3 block inactive, hERG protect -15, KCNQ1 block inactive, KCNQ1 act inactive, KCNK9 inh conf inactive, Kir2-1 spec inactive and KCNK9 uninduced inactive.
